Test results from PubChem BioAssay AID463144 (The Scripps Research Institute Molecular Screening Center, 2010).

Tested on: HEK293T G6PC promoter luciferase with RORa, 20 h
Assay: G6PC promoter luciferase repression by compounds – cell-based, luminescence, single concentration, counter-screen for RORA inverse agonist project, late-stage follow-up (AID 463144)
Settings: at 10 µM; stronger effect = lower value
Procedure, shortened: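 Material – HEK293T with RORa, SRC-2 and G6PC promoter luciferase reporter · Compound – one dose, 10 µM nominal · Timing – compound exposure of 20 h · Signal – luciferase luminescence from G6PC promoter reporter · Evaluation – average fold change versus vehicle wells · Controls – DMSO-only vehicle cells as reference · Replication – n of 6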

Compound `O=S(=O)(Nc1ccc(C(O)(C(F)(F)F)C(F)(F)F)cc1)c1cccs1` has a fold change of 0.64.
